Assay results from different studies.
pEC50: −log10 of the molar value. Converted amounts (≈) assume the structure as drawn.

Compound	organism	assay	system	conditions	measurement	result
COC(=O)c1cc(-c2cccc(NC(=O)Nc3cc(OC)ccc3OC)c2)on1	Acinetobacter baumannii	microbial growth, broth dilution	BAA1605		MIC	> 64 µg/mL
CC(C)S(=O)(=O)n1c(N)nc2ccc(/C(=N/O)c3ccccc3)cc21	Enterovirus B	viral replication, inhibitor	Vero 76, B3		pEC50	> 8.00
C[n+]1c(/C=C/c2ccc(O)cc2)cc(/C=C2\Sc3ccccc3N2CCCN2CCOCC2)c2ccccc21.[I-]	Acinetobacter baumannii	microbial growth, broth dilution	ATCC19606	drug-resistant strain	MIC	> 64 µg/mL
O=C(Nc1cccc(-c2cc(C(=O)O)no2)c1)Nc1ccc(Cl)c(Cl)c1	Acinetobacter baumannii	microbial growth, broth dilution	BAA1605		MIC	> 64 µg/mL
CC1SC2(CCC(c3ccccc3)CC2)N(NC(=O)c2[nH]c3ccc(Cl)cc3c2-c2ccccc2)C1=O (centres unmarked)	Enterovirus B	viral replication, inhibitor	Vero, B4		pEC50	< 4.00
Cc1c(NN=C(C#N)C2=NC(=O)CS2)c(=O)n(-c2ccccc2)n1C	Acinetobacter baumannii	microbial killing, broth dilution			MBC	0.25 µg/mL (≈ 0.705 µM)
CCCC1CCC2(CC1)SC(C)C(=O)N2NC(=O)c1[nH]c2ccc(Cl)cc2c1-c1ccccc1 (centres unmarked)	Enterovirus B	viral replication, inhibitor	Vero, B4		pEC50	< 4.00
C=C1CC[C@H](O)C/C1=C/C=C1\CCC[C@]2(C)[C@@H]([C@H](C)/C=C/[C@H](C)C(C)C)CC[C@@H]12	Hepatitis C virus	viral replication, inhibitor, luciferase	GETYPE2A	5 days, replicon	pEC50	4.89
CCCC1CCC2(CC1)SCC(=O)N2NC(=O)c1[nH]c2ccc(Cl)cc2c1-c1ccccc1 (centres unmarked)	Enterovirus B	viral replication, inhibitor	Vero, B4		pEC50	< 4.00
CC(=O)C1=C(O)C(CC(C)C)NC1=O (centres unmarked)	Proteus mirabilis	microbial growth	ATCC25933		MIC	> 200 µg/mL
COC(=O)c1cc(-c2cccc(NC(=O)Nc3cccc(C(F)(F)F)c3)c2)on1	Acinetobacter baumannii	microbial growth, broth dilution	BAA1605		MIC	> 64 µg/mL
C=C1/C(=C\C=C2/CCC[C@]3(C)[C@@H]([C@H](C)CCCC(C)(C)O)CC[C@@H]23)C[C@@H](O)C[C@@H]1O	Hepatitis C virus	viral replication, inhibitor, luciferase	BM4-5, GETYPE1B	72 h, replicon	pEC50	5.50
CSc1ccc(/C=C/c2cc(/C=C3\Sc4ccccc4N3CCCN3CCCC3)c3ccccc3[n+]2C)cc1.[I-]	Acinetobacter baumannii	microbial growth, broth dilution	ATCC19606	drug-resistant strain	MIC	64 µg/mL
COc1nc(N)nc2c1ncn2[C@@H]1O[C@H](COP(=O)(N[C@@H](C)C(=O)OCC(C)(C)C)Oc2cccc3ccccc23)[C@@H](O)[C@@]1(C)O (some centres unmarked)	Hepatitis C virus	viral replication, inhibitor	GETYPE2A	96 h, replicon	EC90	0.0128 µM
COC(=O)c1cc(-c2cccc(NC(=O)Nc3c(C)cccc3C)c2)on1	Acinetobacter baumannii	microbial growth, broth dilution	BAA1605		MIC	> 64 µg/mL
COC(=O)N[C@H](C(=O)N1CCC[C@H]1c1ncc(-c2ccc(-c3cnc([C@@H]4CCCN4C(=O)[C@@H](NC(=O)OC)C(C)C)[nH]3)cc2)[nH]1)C(C)C	Hepatitis C virus	viral replication, inhibitor	Huh-7, GETYPE1B	replicon	EC90	> 0.001 µM
CCC1CCC2(CC1)SCC(=O)N2NC(=O)c1[nH]c2ccc(Cl)cc2c1-c1ccccc1 (centres unmarked)	Enterovirus B	viral replication, inhibitor	Vero, B4		pEC50	< 4.00
CO[C@H]1/C=C/O[C@@]2(C)Oc3c(C)c(O)c4c(O)c(c(/C=N/N5CCN(C)CC5)c(O)c4c3C2=O)NC(=O)/C(C)=C\C=C\[C@H](C)[C@H](O)[C@@H](C)[C@@H](O)[C@@H](C)[C@H](OC(C)=O)[C@@H]1C	Acinetobacter baumannii	microbial growth, broth dilution	ATCC19606	drug-resistant strain	MIC	1 µg/mL (≈ 1.22 µM)
CC1CCCC2(C1)SCC(=O)N2NC(=O)c1[nH]c2ccc(Cl)cc2c1-c1ccccc1 (centres unmarked)	Enterovirus B	viral replication, inhibitor	Vero, B4		pEC50	< 4.00
COC(=O)c1cc(-c2cccc(NC(=O)Nc3ccc(Cl)cc3)c2)on1	Acinetobacter baumannii	microbial growth, broth dilution	BAA1605		MIC	> 64 µg/mL
Cc1cc(/C=C2\Sc3ccccc3N2CCCN2CCCCC2)c2ccccc2[n+]1C.[I-]	Acinetobacter baumannii	microbial growth, broth dilution	ATCC19606	drug-resistant strain	MIC	64 µg/mL
C=C1CC[C@H](O)C/C1=C/C=C1\CCC[C@]2(C)[C@@H]([C@H](C)CCCC(C)C)CC[C@@H]12	Hepatitis C virus	viral replication, inhibitor, luciferase	GETYPE2A	5 days, replicon	pEC50	5.07
COC(=O)c1cc(-c2cccc(NC(=O)Nc3cc(Cl)ccc3Cl)c2)on1	Acinetobacter baumannii	microbial growth, broth dilution	BAA1605		MIC	> 64 µg/mL
CCC1CCC2(CC1)SC(C)C(=O)N2NC(=O)c1[nH]c2ccc(Cl)cc2c1-c1ccccc1 (centres unmarked)	Enterovirus B	viral replication, inhibitor	Vero, B4		pEC50	< 4.00
COC(=O)c1cc(-c2cccc(NC(=O)Nc3ccc(F)cc3)c2)on1	Acinetobacter baumannii	microbial growth, broth dilution	BAA1605		MIC	> 64 µg/mL
CC1CCC2(CC1)SCC(=O)N2NC(=O)c1[nH]c2ccc(Cl)cc2c1-c1ccccc1 (centres unmarked)	Enterovirus B	viral replication, inhibitor	Vero, B4		pEC50	< 4.00
CC1CCN(CCCN2/C(=C/c3cc[n+](C)c4ccccc34)Sc3ccccc32)CC1.[I-]	Acinetobacter baumannii	microbial growth, broth dilution	ATCC19606	drug-resistant strain	MIC	16 µg/mL
O=C(NN1C(=O)CSC12CCC(c1ccccc1)CC2)c1[nH]c2ccc(Cl)cc2c1-c1ccccc1 (centres unmarked)	Enterovirus B	viral replication, inhibitor	Vero, B4		pEC50	< 4.00
COC(=O)c1cc(-c2cccc(NC(=O)Nc3ccc(C)cc3)c2)on1	Acinetobacter baumannii	microbial growth, broth dilution	BAA1605		MIC	> 64 µg/mL
